Screening data (PubChem BioAssay)
Glyco luc inh = blocks N-linked glycosylation in D54 reporter cells; D54 ERlucT glycosylation luciferase reporter, 24 h; percent of 100 nM tunicamycin response; reporter increase, % at 12.5 µM; 360,000 compounds, 0.23% hits; AID 588692;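 active = mean luciferase reporter signal, scaled so untreated is 0 and the glycosylation-blocking control 100, at or above a set limit in every replicate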;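 also: luciferase carries N-glycosylation sites so blocking glycosylation raises the light; 0% = median of neutral control wells and 100% = median of 100 nM tunicamycin wells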
PvdQ inh = P. aeruginosa PvdQ acylase inhibition. purified PvdQ acylase, fluorescence plate reader. inhibition, % at 10 µM. 340,000 compounds, 0.063% hits; in the data active = inhibition above about 30%, passing the limit was not always enough;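 also: 0% = vehicle neutral wells and 100% = reference inhibitor wells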
CaV13 FRET inh = Disruptors of the CACNA1D IQ motif to Ca2+-dependent inactivation inhibitor domain association, primary screening, Förster resonance energy transfer in intact living …. 340,000 compounds, 0.098% hits. inhibition, % at 12.3 µM. AID 743397. HEK cells, CFP/YFP FRET ICDI-IQ, plate reader, 10 min; percent FRET-ratio fall versus neutral wells;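 active = mean replicate inhibition of at least 30% and at least 1% of replicates passing that level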;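 also: 0% = median of the neutral control wells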
T cruzi repl = T. cruzi replication inhibition; T. cruzi beta-gal in NIH3T3, luminescence, 90 h; inhibition, % (test concentration not listed); 300,000 compounds, 1.4% hits;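 active = mean inhibition across valid replicates above about 55%, limit read from the data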;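 also: signal also drops with host cell toxicity which is not excluded here; 0% = plate median of DMSO wells and 100% = zero luminescence signal; higher percent means less beta-gal luminescence so fewer parasites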
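Assay system: NIH/3T3 host cells with β-galactosidase reporter T. cruzi; input: 5,000 host fibroblasts per well; compound: single 50 nL compound addition per well in DMSO; timing: ≥90 h infection period, 3 h prior cell attachment; measured by: GalScreen β-gal luminescence, detergent lysis, 60 min; evaluation: percent inhibition of parasite-derived β-gal signal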
HSF-1 act = increases HSF-1 driven luciferase reporter signal | NIH3T3-HGL HSF-1 luciferase reporter, MG132, 8 h; 100% = twice DMSO control signal | activation, % at 9 µM | AID 504408 | 300,000 compounds, 1.7% hits;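 active = mean replicate activation of at least 50% with a set share of replicates each reaching 50%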;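 also: 0% = median of the neutral control wells and 100% = twice that signal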
PfHsp90 yeast 2 = inhibits growth of yeast expressing Plasmodium falciparum Hsp90 | 310,000 compounds, 0.32% hits | inhibition, % at 9.4 µM | S. cerevisiae expressing PfHsp90, BacTiter-Glo ATP, 48 h; yeast lacking PDR1 and PDR3 efflux regulators;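 active = every replicate shows inhibition above about 80%, whatever the replicate mean, limit read from the data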;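 also: 0% = DMSO neutral controls and 100% = 20 µM radicicol positive controls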
* = called active by the depositor; · = not tested or not shown; + = active, no number. Compounds with a hit are over-represented: about 3% of the library has one in this group of screens.

SMILES	Glyco luc inh	PvdQ inh	CaV13 FRET inh	T cruzi repl	HSF-1 act	PfHsp90 yeast 2
CCCC(=O)Nc1nc2ccc(OC)cc2s1	-3	-13	-7	5	43	5
Cc1cc(OCC(=O)N(Cc2ccco2)C2CCS(=O)(=O)C2)cc(C)c1Cl (stereo not given)	0	-5	-5	20	57*	-14
CCOCCCNc1nc2nc3ccc(C)cn3c(=O)c2cc1C(=O)NCC1CCCO1 (stereo not given)	6	-76	+	5	-2	12
Cc1ccc(-c2noc(CSc3ccccc3)n2)cc1	-7	-5	-3	-14	69*	-24
COc1ccc(C2CC(=O)C(c3ccc(Br)cc3)=CN2Cc2ccccc2)cc1 (stereo not given)	·	·	-4	·	·	·
Cc1ccccc1-c1ccc2c(c1)[C@@H]1C[C@H]3[C@@H](CN1CC2)[C@H](C)OC(C1CCCCC1)N3C (stereo not given in full)	·	·	-3	·	·	·
COC(=O)[C@]12C[C@H](CC(=O)N3CCOCC3)C(=O)N(CCc3ccc(OC)c(OC)c3)C1=C[C@H](C(C)(C)C)O[C@@H]2C	·	·	-12	·	·	·
O=C(O)CCCC(=O)OCCCc1cc2ccccc2c(=O)o1	·	·	-5	·	·	·
COC(=O)C(C)N(C(=O)c1ccc(C(=O)c2ccccc2)cc1)c1c(C)cccc1C (stereo not given)	-7	-18	-4	8	65*	·
Cc1csc(NC(=O)CSc2ncnc3ccccc23)n1	1	-16	·	-1	19	-4
O=C(NNC1=C(C(=O)C(F)(F)F)CCC1)c1ccc(Br)cc1	8	11	-6	-12	-7	130*
Cc1ccc(O)c(NC(=O)c2cc(-c3ccccc3)on2)c1	4	-20	-4	-2	96*	16
FC(F)(F)c1cccc(NC(=S)NC(c2ccccc2)c2ccccc2)c1	-11	8	-6	60*	0	-21
CC(C)(C)S(=O)(=O)N1C[C@H]2CC(=O)C(CCO)=C2[C@@H]1CCO	·	·	-6	·	·	·
CCc1ccccc1OCC(=O)Nc1nc(-c2cccnc2)cs1	-1	-4	-2	78*	-25	75
COc1cc(CN2C[C@@H](CO)O[C@@H](n3cnc4c(NCc5ccc(F)cc5)ncnc43)C2)cc(OC)c1OC	-1	·	-5	·	·	·
COC(=O)c1cc2c(c3c4cc(F)ccc4n(S(=O)(=O)c4ccc(C)cc4)c13)C(=O)N(Cc1ccccc1OC)C2	·	·	-4	·	·	·
Cc1nc(NC(=O)C(C)(C)C)sc1C(=O)Cn1cc(CCCC#N)nn1	·	·	-12	·	·	·
Cc1[nH]c2ccccc2c1SCc1nnc(SCc2ccc(Cl)cc2)n1C	-10	-10	-4	59*	5	-6
COc1ccc(-c2ccc(C#N)c(SCC(=O)Nc3sc4c(c3C#N)CCC4)n2)cc1OC	-4	-11	-5	10	53*	-12
N/C(=N/OC(=O)c1ccccc1Cl)c1ncc([N+](=O)[O-])s1	23	-8	-19	8	179*	-3
COc1ccc(C(=O)Nc2cccc3cccnc23)cc1OC	-1	-8	-8	19	68*	-14
Cn1cnc2cc(NCc3ccc(Cl)cc3)ccc21	-3	-13	3	-9	66*	4
COc1ccc(Cn2c(-c3ccc(OC)cc3)nc3ccccc32)cc1	-2	7	-9	36	·	23
C[C@@H](C(=O)OCC(=O)c1ccc(F)c(F)c1)N1C(=O)C2CCCCC2C1=O (stereo not given in full)	1	2	-6	·	·	-8
SMILES	Glyco luc inh	PvdQ inh	CaV13 FRET inh	T cruzi repl	HSF-1 act	PfHsp90 yeast 2
CSCCC(C(=O)NC(C)(C)C)n1c(-c2cccc(NC(C)=O)c2)nc2ccccc21 (stereo not given)	·	·	-9	·	·	·
CCCOc1ccc(CNC(=S)N/N=C/c2ccc([N+](=O)[O-])cc2)cc1	-3	1	-5	61*	19	-9
CCOc1cc(CNc2ccccc2)cc(Br)c1OCC(=O)NC(C)(C)C	-3	-1	·	11	7	3
Nc1[nH]c(C(=O)c2ccccc2)c(-c2ccc(Cl)cc2Cl)c1C(=O)c1ccc(Br)cc1	·	·	-3	·	·	·
CCCc1nc2ccccc2n1C(C(=O)NC(C)(C)C)C1CC1 (stereo not given)	·	·	-9	·	·	·
CN1CCN(c2ccc(S(=O)(=O)N3CCCCC3)cc2NC(=O)CSCc2ccccc2)CC1	-2	-14	-5	67*	0	4
COCCCNC(=O)c1ccccc1Oc1ccccc1	2	-11	-5	-2	7	-34
